# Experimental data: PMC11871391 (Journal of Diabetes Investigation, 2024)
# Legend:
# individuals with T1D = settings: trials with degludec in T1D; cited from earlier work
# [1] = format: in vivo, human; settings: weekly dosing interval at steady state, Japanese T1D
# Procedure, shortened: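 Japanese adults (20–64 y) with T1D got subcutaneous thigh doses once weekly around 20:00 for 8 weeks. The constant weekly dose was seven times the run-in daily glargine U100 dose, with glargine top-up in weeks 1–2. Blood was sampled from the first dose to 35 days after the last. Total serum drug (albumin-bound plus unbound) was measured by validated specific immunoassay. AUC was by linear trapezoid over 0–168 h; t½ was log(2)/λz by linear regression.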
# [2] = tested on: Japanese individuals with type 1 diabetes; format: in vivo, human; settings: weekly dosing interval at steady state, Japanese T1D
# Procedure, shortened: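 Steady-state clamps (target 6.7 mmol/L) ran 24–48 h and 150–168 h after the final weekly dose. Before the clamp, glucose had to stay within ±20% from 60 to 30 min prior, within ±10% in the last 30 min, and fluctuate ≤0.3 mmol/L in the final 10 min. GIR was Loess-smoothed (factor 0.25). A per-participant PK/PD model simulated the daily effect across the full week.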
# [3] = tested on: Japanese individuals with type 1 diabetes; assay: Safety evaluation during treatment periods; format: in vivo, human; settings: Japanese T1D; for rate of nocturnal Level 2 hypoglycemia / rate of overall Level 2 hypoglycemia (plasma glucose <3.0 mmol/L): glucose clamps excluded; for rate of overall Level 2 hypoglycemia (plasma glucose <3.0 mmol/L): from SMPG
# Procedure, shortened: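 Randomized crossover in Japanese adults with T1D: once-weekly test insulin for 8 weeks and once-daily glargine U100 for 14 days, both with bolus aspart. Safety covered AEs, vital signs, ECG, physical exam and laboratory tests, with clinically significant findings recorded as AEs. Hypoglycemia (Level 2, <3.0 mmol/L; Level 3, severe) and hyperglycemia (>16.7 mmol/L) were identified from SMPG. Events were expressed per patient-year of exposure and summarized descriptively.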
# [4] = White individuals; cited from earlier work
# insulin receptor = settings: cited from earlier work
Substance,rate of clinically significant or severe hypoglycemia previously reported (individuals with T1D),day of maximum exposure [1],day of maximum glucose-lowering effect [2],rate of hyperglycemia (plasma glucose >16.7 mmol/L) [3] [episodes per PYE],severe (Level 3) hypoglycemic episodes [3],rate of nocturnal Level 2 hypoglycemia [3] [episodes per PYE],rate of overall Level 2 hypoglycemia (plasma glucose <3.0 mmol/L) [3] [episodes per PYE],half-life [4],affinity for the insulin receptor (insulin receptor)
insulin degludec,42.5–88.3 episodes per PYE,–,–,–,–,–,–,–,–
insulin icodec,–,Day 1,Day 2,33.6,no severe (Level 3) hypoglycemic episodes,7.8,37.3,approximately 1 week,low affinity
insulin glargine U100 [reference compound],–,–,–,36.5,no severe (Level 3) hypoglycemic episodes,9.4,30.6,–,–
